From PubChem BioAssay
Compounds with a hit are over-represented: about 4.3% of the library has one in this group of screens.
APP 5'UTR act – APP 5'UTR luciferase reporter activation | SH-SY5Y APP 5'UTR luciferase reporter, luminescence; zero percent = DMSO vehicle wells | activation, % at 2 µM | hit rate 1% among 190,000;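 active means activation above a set limit, based on mean plus 3 SD of controls, cut at about 140% in these data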
NF-kB neuron act – raises NF-kB expression in human neuronal cells; NF-kB reporter expression; stronger effect = higher value; fold change at 12.5 µM; hit rate 1.6% among 190,000; in the data active means fold change above about 3.3
FLuc inhib CS – Photinus pyralis luciferase inhibition counter-screen. AID 1006. ATPLite firefly luciferase biochemical luminescence, 10 min. hit rate 1.5% among 200,000. inhibition, % at 10 µM;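 active means inhibition above about 50% when tested at 10 µM, limit read from the data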
Target sequence (P08659 whole entry, looked up): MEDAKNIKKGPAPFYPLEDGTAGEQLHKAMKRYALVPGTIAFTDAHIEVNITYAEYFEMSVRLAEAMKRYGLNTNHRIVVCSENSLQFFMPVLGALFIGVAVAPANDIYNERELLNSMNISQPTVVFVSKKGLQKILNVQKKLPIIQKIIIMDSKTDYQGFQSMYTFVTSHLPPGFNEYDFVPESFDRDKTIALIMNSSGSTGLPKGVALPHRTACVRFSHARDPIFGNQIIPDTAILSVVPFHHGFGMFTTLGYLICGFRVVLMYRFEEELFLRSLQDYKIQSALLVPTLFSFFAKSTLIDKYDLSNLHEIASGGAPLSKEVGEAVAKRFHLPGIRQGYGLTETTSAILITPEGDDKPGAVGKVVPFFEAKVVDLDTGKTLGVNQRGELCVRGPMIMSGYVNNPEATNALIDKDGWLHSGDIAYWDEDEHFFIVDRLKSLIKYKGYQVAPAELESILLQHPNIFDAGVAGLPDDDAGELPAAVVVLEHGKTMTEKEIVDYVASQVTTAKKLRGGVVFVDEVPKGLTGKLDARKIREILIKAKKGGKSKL
STAT1 activator – activators of IFN-gamma induced STAT1 signaling; NIH 3T3 STAT1-luciferase reporter, luminescence; 100% = IFN-gamma alone, no compound; activation (% of control), % at 5.5 µM; hit rate 2.6% among 200,000;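 active means activation above the screen-wide mean activation plus 3 SD, cut at about 130% in these data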;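 further: raw ratio to IFN-gamma control signal so 100% means no change and 0% no light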
FLuc act counter – firefly luciferase counter-screen for stimulation assays. P08659. ATPlite luciferase biochemical, luminescence, 10 min; 0 = ATP-free wells, 1 = DMSO control. activation factor at 10 µM. 200,000 tested, under 10 active. AID 1027;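 active means luciferase activation factor, scaled between plate controls, of at least 2 with compound at 10 µM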
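test system = cell-free luciferase reagent | medium = PBS as buffer for the ATP substrate | dosing = test compounds dosed from 2 mM stocks in 100% DMSO | incubation = 10 min at ambient temperature | detection = luminescence measurement of luciferase light output | benchmarks = low control with PBS replacing ATP, high control enzyme plus ATP without compound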
* hit, by the source's call; · = not tested or not shown.

SMILES | APP 5'UTR act | NF-kB neuron act | FLuc inhib CS | STAT1 activator | FLuc act counter
Brc1ccc(Nc2nc(-c3cccnc3)cs2)cc1 | 47 | 1.1 | 12 | 131* | 0.9
Nc1ccc(NC(=O)c2cccs2)cc1 | -9 | 1.2 | 0 | 105 | 1
CN1C(=O)C2C(c3ccc(N(C)C)cc3)NN(Cc3ccccc3)C2C1=O (stereo unspecified) | -13 | 0.92 | -3 | 101 | 1
CC(=O)Nc1cnc(NC(=O)c2cccc(F)c2)cc1C | 98 | 2.4 | 11 | 127 | 0.9
Cc1ccc(S(=O)(=O)N2CCOCC2)cc1N/N=C(\C#N)c1nc2ccccc2[nH]1 | -19 | 0.43 | -2 | 99 | 1
O=C(/C=C/c1ccccc1Cl)c1ccccc(=O)c1O | 10 | 26* | 1 | 85 | 1
CCOc1ccc(S(=O)(=O)N2CCN(c3ccccc3F)CC2)c2cccnc12 | -2 | 0.85 | -2 | 89 | 1
COc1cc(S(=O)(=O)N2CCN(c3ccccc3F)CC2)ccc1Cl | 12 | 0.95 | 74* | 103 | 0.3
O=C(Cc1c(F)cccc1Cl)Nc1nc2ccccc2s1 | 51 | 1 | -7 | 135* | 1.1
CCOc1ccc(NC(=O)Nc2ccc(NC(C)=O)cc2)cc1 | 1 | 1.1 | -5 | 99 | 1.1
Fc1ccc(Nc2ccc(-c3ccc(F)cc3)nn2)cc1 | 81 | 2.7 | 18 | 139* | 0.8
Cc1nc2cc(CO)ccc2s1 | 0 | 0.97 | -1 | 102 | 1
Cc1ccc2cc(C=O)c(Cl)nc2c1 | 21 | 0.97 | 1 | 112 | 1
Cc1ccc(NC(=O)CSCc2ccco2)cc1 | 32 | 2 | 6 | 129* | 0.9
CCn1nnnc1SCC(=O)Nc1ccc2c(c1)OCCO2 | 45 | 2.4 | 15 | 139* | 0.8
Cc1ccc(OS(=O)(=O)c2cn(C)c(=O)n(C)c2=O)cc1C | 11 | 1.2 | 3 | 100 | 1
CN(C(=O)c1ccco1)c1nnc(C23CC4CC(CC(C4)C2)C3)s1 | 15 | 2.3 | 21 | 140* | 0.8
N#Cc1ccc(/C=C/C(=O)c2ccc3c(c2)OCO3)cc1 | 15 | 1.2 | 14 | 93 | 0.9
Cn1c(CS/C(N)=N/N=C/c2ccccc2)c(Br)c(=O)n1-c1ccccc1 | 24 | 1 | 14 | 94 | 0.9
CN(C)/C=N/c1ncc(C(=O)c2ccccc2)s1 | 76 | 2.5 | 1 | 129* | 1
COc1ccc(/C(C)=N\NS(=O)(=O)c2ccccc2)cc1OC | 12 | 1.1 | -3 | 90 | 1
COc1ccc2cc3cc(C(=O)NCc4cccnc4)oc3nc2c1 | 9 | 1.5 | 1 | 111 | 1
Cc1ccn2cc(-c3ccc4c(c3)NC(=O)CO4)nc2c1 | 120 | 1.1 | 83* | 114 | 0.2
CCOC(=O)Cc1csc(NC(=O)/C=C\c2ccccc2Cl)n1 | 49 | 2.3 | 56* | 94 | 0.4
Cc1ccc(-c2noc(-c3ccccc3Br)n2)cc1 | 195* | 5.9* | 67* | 133* | 0.3
SMILES | APP 5'UTR act | NF-kB neuron act | FLuc inhib CS | STAT1 activator | FLuc act counter
Cc1ccc(NC(=O)C(OC(=O)c2ccccc2Cl)c2ccccc2)cc1Cl (stereo unspecified) | -15 | 1.1 | -9 | 96 | 1.1
COC(=O)c1c(NC(=O)c2ccc(N(C)S(=O)(=O)c3ccc(C)cc3)cc2)sc2c1CCCC2 | -9 | 2.1 | -8 | 91 | 1.1
CCCn1c(N)c(N(CCOC)C(=O)/C=C/c2cccc(Cl)c2)c(=O)[nH]c1=O | 4 | 1.2 | -6 | 88 | 1.1
CSc1nc2ccc(NC(=O)c3cc4ccccc4o3)cc2s1 | 140* | 4.9* | 35 | 139* | 0.7
c1ccc(CNc2nc(-c3cccnc3)cs2)cc1 | 8 | 2.1 | 4 | 112 | 1
Oc1ccc(/C=C/c2cc(O)cc(O)c2)cc1 | 151* | 23* | 80* | 96 | 0.2
O=C1NC(c2ccccc2)=N/C1=C/c1ccco1 | 109 | 2.2 | 73* | 101 | 0.3
COc1cc(/C=N/Nc2ccccn2)cc(OC)c1O | -15 | 1.9 | 78* | 107 | 0.2
O=C(Nc1cccc([N+](=O)[O-])c1)c1ccc(-c2ccccc2)cc1 | 29 | 1 | 3 | 101 | 1
CS(=O)(=O)N1CCN(C(=O)NC2CCCCC2)CC1 | -4 | 1.4 | -8 | 103 | 1.1
O=C(Nc1ccc2c(c1)OCCO2)c1oc2ccccc2c1NC(=O)C1CC1 | -6 | 1.2 | 2 | 111 | 1
O=C(c1ccccc1)c1cccc(NC(=O)c2ccco2)c1 | 39 | 1.9 | 6 | 129* | 0.9
Cc1cc(NCCCn2ccnc2)n2ncc(-c3ccccc3)c2n1 | 102 | 0.92 | 87* | 76 | 0.1
COP(=O)(CC(=O)c1ccccc1)CC(=O)c1ccccc1 | 10 | 1.1 | -3 | 106 | 1
O=C(CC(Nc1cccc(Cl)c1Cl)C(=O)O)c1ccccc1 (stereo unspecified) | -14 | 0.97 | -7 | 103 | 1.1
O=S(=O)(Cc1cc(-c2ccccc2Cl)no1)c1ccccc1 | 68 | 0.98 | 11 | 132* | 0.9
CCCCOc1ccc(-c2[nH]ncc2C=O)cc1 | 61 | 1.8 | 4 | 135* | 1
CCOC(=O)c1cnc(-c2ccccc2)nc1N(C)C | 92 | 1.9 | 10 | 116 | 0.9
Cc1ccc(C)c(NC(=S)N2CCN(CCO)CC2)c1 | -13 | 1.3 | -5 | 91 | 1.1
C=CCOc1ccc(/C=N/Nc2ccccn2)cc1OC | 91 | 2.5 | 49 | 138* | 0.5
CC(C)C(=O)Nc1cc(C(F)(F)F)ccc1-n1ccnc1 | 5 | 1.1 | -3 | 91 | 1
O=C(/C=C/Nc1ccc([N+](=O)[O-])cc1)c1ccc(Br)cc1 | 37 | 1.5 | -6 | 106 | 1.1
Cc1ccc(Nc2nc(N)nc(CSc3ncccn3)n2)cc1 | 104 | 5.4* | 6 | 130* | 0.9
C/C(N)=C(/C#N)C(=O)CSc1nnc(-c2ccc3c(c2)OCO3)o1 | 100 | 6.9* | 21 | 134* | 0.8
Nc1ccc(-c2nc3cc(N)ccc3s2)cc1 | 186* | 5.3* | 89* | 99 | 0.1
SMILES | APP 5'UTR act | NF-kB neuron act | FLuc inhib CS | STAT1 activator | FLuc act counter
Cc1nc2c(-c3ccccc3)c[nH]n2c(=O)c1Cc1ccccc1 | 92 | 1.1 | 9 | 142* | 0.9
Cc1ccc2nc(/C(C#N)=C\c3ccc(N4CCOCC4)o3)[nH]c2c1 | 121 | 2.5 | 62* | 145* | 0.4
O=C(N/N=C/c1cccs1)c1ccc2c(c1)OCO2 | 104 | 1 | 88* | 129* | 0.1
Cc1ccc(C(=O)NCCCc2ccccc2)s1 | 65 | 2.5 | 10 | 125 | 0.9
CCn1c(NCc2c[nH]c3ccccc23)nc2ccccc21 | 19 | · | · | 110 | ·
O=C1NC(=O)/C(=C\c2ccc(OCc3cccc([N+](=O)[O-])c3)cc2)N1 | -14 | 1.1 | -8 | 102 | 1.1
N/C(=N\OC(=O)c1ccccc1Cl)c1cccnc1 | 109 | 5.7* | 83* | 140* | 0.2
Brc1ccc(COc2ncnc3ccccc23)cc1 | -14 | 1.7 | -6 | 103 | 1.1
CCn1c2ccccc2c2cc(NC(=O)c3cc(OC)cc(OC)c3)ccc21 | -95 | 4* | -8 | 97 | 1.1
